Data taken from ChEMBL document CHEMBL4270668, “Design, Synthesis, Molecular Dynamics Simulation, and Functional Evaluation of a Novel Series of 26RFa Peptide Analogues Containing a Mono- or Polyalkyl Guanidino Arginine Derivative” (J Med Chem, 2018).
Starred links: 1 amine or outer side, 2 acyl side, 3 side chain; linkers in the order of their positions; H or OH if unused. Non-standard residues stand in square brackets, D forms with d. Residues, ends and D or L forms follow the SMILES beside them. X25 = C/N=C(/NCCCC[C@H](N[*:1])C(=O)[*:2])N(C)C; X18 = C/N=C(/NCC[C@H](N[*:1])C(=O)[*:2])N(C)C; X17 = CC(C)CNC(=N)NCC[C@H](N[*:1])C(=O)[*:2]; X21 = CCN(C)C(=N)NCCC[C@H](N[*:1])C(=O)[*:2]; X8 = CCN(CC)C(=N)NCCC[C@H](N[*:1])C(=O)[*:2]; X12 = CCCNC(=N)NCCCC[C@H](N[*:1])C(=O)[*:2]; X5 = CCN(CC)C(=N)NCC[C@H](N[*:1])C(=O)[*:2]; X13 = C/N=C(\NC)NCC[C@H](N[*:1])C(=O)[*:2]; X20 = CCNC(=N)NCCCC[C@H](N[*:1])C(=O)[*:2]; X9 = N=C(NCC[C@H](N[*:1])C(=O)[*:2])N1CCC1; X15 = CCNC(=N)NCC[C@H](N[*:1])C(=O)[*:2]; Arg(Me2s) = CN=C(NC)NCCC[C@H](N)C(=O)O; X4 = CNC(=N)NCC[C@H](N[*:1])C(=O)[*:2]; Arg(Et) = CCNC(=N)NCCC[C@H](N)C(=O)O; hArg = N=C(N)NCCCC[C@H](N)C(=O)O; Agb = N=C(N)NCC[C@H](N)C(=O)O

Tests used:
[1] = molecular target: T1, Pyroglutamylated RF-amide peptide receptor (Homo sapiens, UniProt Q96P65); assay: Agonist activity at human QRFPR expressed in CHO cells co-expressing Galpha16 assessed as increase Ca2+ mobilization after 3 mins by Fluo-4 AM-based scanning fluorometery; assay type: functional, cell-based
T1 sequence (Q96P65 whole entry): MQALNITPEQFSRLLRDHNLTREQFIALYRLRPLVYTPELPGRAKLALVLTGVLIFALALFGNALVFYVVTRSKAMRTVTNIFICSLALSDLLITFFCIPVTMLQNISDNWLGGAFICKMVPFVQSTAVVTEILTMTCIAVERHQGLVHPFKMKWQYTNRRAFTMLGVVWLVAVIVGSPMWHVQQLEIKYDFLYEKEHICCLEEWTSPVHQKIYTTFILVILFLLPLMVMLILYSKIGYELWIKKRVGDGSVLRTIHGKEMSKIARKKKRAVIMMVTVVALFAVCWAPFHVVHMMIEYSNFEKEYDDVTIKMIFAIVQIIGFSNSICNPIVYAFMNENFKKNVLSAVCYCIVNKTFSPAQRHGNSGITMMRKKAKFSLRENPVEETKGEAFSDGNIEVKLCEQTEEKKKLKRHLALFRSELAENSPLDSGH
How it was run: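 CHO-Gα16 cells stably expressing human QRFPR, seeded at 40,000 cells/well 24 h ahead. Loaded 1 h with 2 µM Fluo-4 AM plus 0.01% pluronic acid, washed, then 30 min in HBSS with 2.5 mM probenecid and 5 mM HEPES. Compounds added at final 10^-11 to 10^-5 M; fluorescence recorded 3 min on a scanning fluorometer. EC50 from sigmoidal variable-slope fits, ≥3 experiments in triplicate.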

[2] = molecular target: T1, Pyroglutamylated RF-amide peptide receptor; assay: Antagonist activity at human QRFPR expressed in CHO cells co-expressing Galpha16 assessed as inhibition of 26RFa-induced Ca2+ mobilization preincubated for 15 mins followed by agonist addition measured after 3 mins by Fluo-4 AM-based scanning fluorometery; assay type: functional, cell-based
How it was run: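 CHO-Gα16-hQRFPR cells loaded 1 h with 2 µM Fluo-4 AM, then incubated 15 min with graded compound. A 10^-7 M final 26RFa pulse was given during recording. Background subtracted, baseline normalized to 100%, peak fluorescence taken per concentration. IC50 from sigmoidal variable-slope fits, ≥3 experiments in triplicate. Maximal effect at 10^-4 M expressed as % inhibition of the 26RFa (10^-7 M) response.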

| SMILES | EC50 [1] | IC50 [2] |
| --- | --- | --- |
| CC(C)CNC(=N)NCC[C@H](NC(=O)[C@H](Cc1ccccc1)NC(=O)[C@H](CO)NC(=O)[C@H](Cc1ccccc1)NC(=O)CNC(=O)CN)C(=O)N[C@@H](Cc1ccccc1)C(N)=O (H-GGFSF[X17]F-NH2) | > 100 µM | > 100 µM |
| CCNC(=N)NCCCC[C@H](NC(=O)[C@H](Cc1ccccc1)NC(=O)[C@H](CO)NC(=O)[C@H](Cc1ccccc1)NC(=O)CNC(=O)CN)C(=O)N[C@@H](Cc1ccccc1)C(N)=O (H-GGFSF[X20]F-NH2) | > 100 µM | > 100 µM |
| N=C(N)NCC[C@H](NC(=O)[C@H](Cc1ccccc1)NC(=O)[C@H](CO)NC(=O)[C@H](Cc1ccccc1)NC(=O)CNC(=O)CN)C(=O)N[C@@H](Cc1ccccc1)C(N)=O (H-GGFSF[Agb]F-NH2) | > 100 µM | > 100 µM |
| C/N=C(\NC)NCC[C@H](NC(=O)[C@H](Cc1ccccc1)NC(=O)[C@H](CO)NC(=O)[C@H](Cc1ccccc1)NC(=O)CNC(=O)CN)C(=O)N[C@@H](Cc1ccccc1)C(N)=O (H-GGFSF[X13]F-NH2) | > 100 µM | > 100 µM |
| C/N=C(/NC)NCCC[C@H](NC(=O)[C@H](Cc1ccccc1)NC(=O)[C@H](CO)NC(=O)[C@H](Cc1ccccc1)NC(=O)CNC(=O)CN)C(=O)N[C@@H](Cc1ccccc1)C(N)=O (H-GGFSF[Arg(Me2s)]F-NH2) | > 100 µM | > 100 µM |
| N=C(N)NCCCC[C@H](NC(=O)[C@H](Cc1ccccc1)NC(=O)[C@H](CO)NC(=O)[C@H](Cc1ccccc1)NC(=O)CNC(=O)CN)C(=O)N[C@@H](Cc1ccccc1)C(N)=O (H-GGFSF[hArg]F-NH2) | 1.91 µM |  |
| C/N=C(/NCCCC[C@H](NC(=O)[C@H](Cc1ccccc1)NC(=O)[C@H](CO)NC(=O)[C@H](Cc1ccccc1)NC(=O)CNC(=O)CN)C(=O)N[C@@H](Cc1ccccc1)C(N)=O)N(C)C (H-GGFSF[X25]F-NH2) | > 100 µM | > 100 µM |
| CCN(CC)C(=N)NCC[C@H](NC(=O)[C@H](Cc1ccccc1)NC(=O)[C@H](CO)NC(=O)[C@H](Cc1ccccc1)NC(=O)CNC(=O)CN)C(=O)N[C@@H](Cc1ccccc1)C(N)=O (H-GGFSF[X5]F-NH2) | > 100 µM | > 100 µM |
| N=C(NCC[C@H](NC(=O)[C@H](Cc1ccccc1)NC(=O)[C@H](CO)NC(=O)[C@H](Cc1ccccc1)NC(=O)CNC(=O)CN)C(=O)N[C@@H](Cc1ccccc1)C(N)=O)N1CCC1 (H-GGFSF[X9]F-NH2) | > 100 µM | > 100 µM |
| C/N=C(/NCC[C@H](NC(=O)[C@H](Cc1ccccc1)NC(=O)[C@H](CO)NC(=O)[C@H](Cc1ccccc1)NC(=O)CNC(=O)CN)C(=O)N[C@@H](Cc1ccccc1)C(N)=O)N(C)C (H-GGFSF[X18]F-NH2) | > 100 µM | > 100 µM |
| CCN(CC)C(=N)NCCC[C@H](NC(=O)[C@H](Cc1ccccc1)NC(=O)[C@H](CO)NC(=O)[C@H](Cc1ccccc1)NC(=O)CNC(=O)CN)C(=O)N[C@@H](Cc1ccccc1)C(N)=O (H-GGFSF[X8]F-NH2) | > 100 µM | > 100 µM |
| CCNC(=N)NCCC[C@H](NC(=O)[C@H](Cc1ccccc1)NC(=O)[C@H](CO)NC(=O)[C@H](Cc1ccccc1)NC(=O)CNC(=O)CN)C(=O)N[C@@H](Cc1ccccc1)C(N)=O (H-GGFSF[Arg(Et)]F-NH2) | 1.37 µM |  |
| CNC(=N)NCC[C@H](NC(=O)[C@H](Cc1ccccc1)NC(=O)[C@H](CO)NC(=O)[C@H](Cc1ccccc1)NC(=O)CNC(=O)CN)C(=O)N[C@@H](Cc1ccccc1)C(N)=O (H-GGFSF[X4]F-NH2) | > 100 µM | > 100 µM |
| CCN(C)C(=N)NCCC[C@H](NC(=O)[C@H](Cc1ccccc1)NC(=O)[C@H](CO)NC(=O)[C@H](Cc1ccccc1)NC(=O)CNC(=O)CN)C(=O)N[C@@H](Cc1ccccc1)C(N)=O (H-GGFSF[X21]F-NH2) | > 100 µM | > 100 µM |
| CCCNC(=N)NCCCC[C@H](NC(=O)[C@H](Cc1ccccc1)NC(=O)[C@H](CO)NC(=O)[C@H](Cc1ccccc1)NC(=O)CNC(=O)CN)C(=O)N[C@@H](Cc1ccccc1)C(N)=O (H-GGFSF[X12]F-NH2) | > 100 µM | > 100 µM |
| CCNC(=N)NCC[C@H](NC(=O)[C@H](Cc1ccccc1)NC(=O)[C@H](CO)NC(=O)[C@H](Cc1ccccc1)NC(=O)CNC(=O)CN)C(=O)N[C@@H](Cc1ccccc1)C(N)=O (H-GGFSF[X15]F-NH2) | > 100 µM | > 100 µM |
